Assay results published in ChEMBL document CHEMBL1156058, “Discovery of disubstituted phenanthrene imidazoles as potent, selective and orally active mPGES-1 inhibitors” (Bioorg Med Chem Lett, 2009).
Calls of active or inactive are those of the source. The rule behind the calls is not given here.

Tests used:
Blood [1] = experiment: Inhibition of PGE2 production in LPS-stimulated human whole blood; format: functional, tissue-based
Blood [2] = experiment: Inhibition of PGI2 production in LPS-stimulated human whole blood; format: functional, tissue-based
Blood [3] = experiment: Inhibition of TXA2 production in human whole blood; format: functional, tissue-based
A549 = experiment: Inhibition of PGF2alpha production in human A549 cells in presence of 50% fetal bovine serum; format: functional, cell-based
Cavia porcellus = experiment: Analgesic activity against LPS-induced thermal hyperalgesia in po dosed Hartley guinea pig assessed as decrease in paw withdrawal latency administered 1 hr before LPS challenge measured after […]; format: functional
Blood [4] = experiment: Inhibition of TXB2 production in LPS-stimulated human whole blood; format: functional, tissue-based
Blood [5] = experiment: Inhibition of PGD2 production in LPS-stimulated human whole blood; format: functional, tissue-based
[6] = target: Prostaglandin E synthase 2 (Homo sapiens, UniProt Q9H7Z7); experiment: Inhibition of human PGES2
Chain of Prostaglandin E synthase 2 (Q9H7Z7 whole entry): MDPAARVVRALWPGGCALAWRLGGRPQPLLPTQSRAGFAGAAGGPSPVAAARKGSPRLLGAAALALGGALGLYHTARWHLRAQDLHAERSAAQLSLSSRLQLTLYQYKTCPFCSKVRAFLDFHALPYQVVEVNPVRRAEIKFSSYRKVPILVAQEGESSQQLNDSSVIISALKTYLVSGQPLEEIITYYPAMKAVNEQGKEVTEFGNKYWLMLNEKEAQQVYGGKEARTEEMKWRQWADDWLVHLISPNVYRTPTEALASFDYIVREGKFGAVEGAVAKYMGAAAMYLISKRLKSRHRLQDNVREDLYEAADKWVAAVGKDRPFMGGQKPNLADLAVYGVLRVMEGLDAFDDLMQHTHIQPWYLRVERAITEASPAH

[7] = Half life in rat at 5 mg/kg, iv administered as single dose; format: ADME, organism-based; parameters: dose 5 mg/kg, route intravenous; conditions: in vivo
[8] = Metabolic stability in rat liver hepatocytes assessed as compound remaining after 2 hrs; format: ADME, cell-based, Hepatocyte; conditions: read-out: Stability
Method in brief: (§1)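 Compound incubated with hepatocytes (rat or human) for 2 h at 37 °C; read-out is % parent compound remaining; values are means of at least two experiments.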

Thromboxane-A synthase = target: T1, Thromboxane-A synthase (Homo sapiens, UniProt P24557); experiment: Inhibition of TX synthase
T1 sequence (P24557 whole entry): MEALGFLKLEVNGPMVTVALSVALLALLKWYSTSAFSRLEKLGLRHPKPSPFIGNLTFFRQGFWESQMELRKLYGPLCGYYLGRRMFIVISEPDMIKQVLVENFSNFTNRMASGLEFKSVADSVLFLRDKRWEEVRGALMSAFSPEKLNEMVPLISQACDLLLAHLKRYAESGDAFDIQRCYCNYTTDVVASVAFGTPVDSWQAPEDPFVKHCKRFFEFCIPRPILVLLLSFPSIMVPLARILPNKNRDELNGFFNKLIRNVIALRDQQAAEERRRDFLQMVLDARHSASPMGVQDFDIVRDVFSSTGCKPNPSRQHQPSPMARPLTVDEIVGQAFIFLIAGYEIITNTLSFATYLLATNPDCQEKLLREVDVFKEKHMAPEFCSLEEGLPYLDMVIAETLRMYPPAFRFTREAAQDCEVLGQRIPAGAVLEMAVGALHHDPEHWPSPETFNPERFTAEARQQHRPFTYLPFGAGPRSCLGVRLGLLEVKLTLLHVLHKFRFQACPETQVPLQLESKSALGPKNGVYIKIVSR

[9] = Oral bioavailability in rat at 20 mg/kg administered as single dose; format: ADME, organism-based; conditions: in vivo
[10] = Metabolic stability in human liver hepatocytes assessed as compound remaining after 2 hrs; format: ADME, cell-based, Hepatocyte; conditions: read-out: Stability; method in brief: as §1
Prostaglandin E synthase [11] = target: T2, Prostaglandin E synthase (Homo sapiens, UniProt O14684); experiment: Displacement of [3H]PGH2 from human recombinant PGES1 expressed in CHOK1 cells; format: cell-based, CHO-K1
T2 sequence (O14684 whole entry): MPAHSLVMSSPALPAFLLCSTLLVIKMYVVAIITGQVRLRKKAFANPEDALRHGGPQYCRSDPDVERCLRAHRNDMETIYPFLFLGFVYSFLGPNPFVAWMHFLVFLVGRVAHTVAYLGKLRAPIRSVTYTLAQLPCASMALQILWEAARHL

Prostaglandin E synthase [12] = target: T2, Prostaglandin E synthase; experiment: Inhibition of mPGES1 in IL-1-beta-stimulated human A549 cells assessed as blockade of PGH2 to PGE2 conversion in presence of 50% fetal bovine serum; format: cell-based
[13] = Tmax in rat at 20 mg/kg; format: ADME, organism-based; parameters: dose 20 mg/kg; conditions: in vivo
[14] = Inhibition of PGES1 in guinea pig whole blood; format: tissue-based; conditions: Cavia porcellus
[15] = Half life in monkey; format: ADME, organism-based, Macaca mulatta; conditions: rhesus monkey, in vivo

Row | SMILES | IC50 (Blood [1]) [µM] | half-life [7] [h] | IC50 (Prostaglandin E synthase [11]) [µM] | also measured
1 | N#Cc1cccc(C#N)c1-c1nc2c3ccc(Cl)cc3c3cc(C#CC4(O)CCCC4)ccc3c2[nH]1 | 0.26 | – | – | –
2 | CC(C)(O)Cc1ccc2c(c1)c1cc(OCCC3CC3)ccc1c1nc(-c3c(C#N)cc(F)cc3C#N)[nH]c21 | 0.14 | – | – | Activity (Blood [2]): inactive; Activity (Blood [3]): inactive; IC50 (A549): > 40 µM; ED50 (Cavia porcellus): 14 mg/kg; IC50 (Blood [4]): > 40 µM; Activity (Blood [5]): inactive
3 | N#Cc1cccc(C#N)c1-c1nc2c3ccc(Cl)cc3c3cc(C#Cc4ccncc4)ccc3c2[nH]1 | 0.39 | – | – | –
4 | CC(C)(O)Cc1ccc2c(c1)c1cc(OCCC3CC3)ccc1c1[nH]c(-c3c(C#N)cc(F)cc3C#N)nc21 | – | 2.3 | – | IC50 [6]: > 30 µM; remaining at 2 h [8]: 68%; IC50 (Thromboxane-A synthase): 30 µM; bioavailability [9]: 68%; remaining at 2 h [10]: 81%
5 | N#Cc1cccc(C#N)c1-c1nc2c3ccc(Cl)cc3c3cc(OCCn4cccc4)ccc3c2[nH]1 | 0.38 | – | – | –
6 | CC(C)(O)Cc1ccc2c(c1)c1cc(OCCCC(F)(F)F)ccc1c1nc(-c3c(C#N)cccc3C#N)[nH]c21 | 0.25 | 3.3 | 0.001 | remaining at 2 h [8]: 92%; bioavailability [9]: 85%; remaining at 2 h [10]: 98%
7 | CC(C)(O)C#Cc1ccc2c(c1)c1cc(C#CC3CC3)ccc1c1nc(-c3c(C#N)cccc3C#N)[nH]c21 | 0.076 | 40 | 0.001 | –
8 | CC(C)(O)CCc1ccc2c(c1)c1cc(Cl)ccc1c1nc(-c3c(C#N)cccc3C#N)[nH]c21 | 0.2 | 14 | – | –
9 | CC(C)(O)Cc1ccc2c(c1)c1cc(OCCC3CC3)ccc1c1nc(-c3c(C#N)cccc3C#N)[nH]c21 | 0.22 | 1.6 | 0.0009 | bioavailability [9]: 76%
10 | CC(C)COc1ccc2c(c1)c1cc(CC(C)(C)O)ccc1c1nc(-c3c(C#N)cccc3C#N)[nH]c21 | 0.29 | 1.3 | 0.003 | bioavailability [9]: 30%
11 | CC(=O)c1ccc2c(c1)c1cc(C(C)=O)ccc1c1[nH]c(-c3c(F)cccc3Cl)nc21 | – | – | 0.122 | IC50 (Prostaglandin E synthase [12]): > 50 µM
12 | N#CCCCOc1ccc2c(c1)c1cc(Cl)ccc1c1nc(-c3c(C#N)cccc3C#N)[nH]c21 | 0.38 | – | – | –
13 | CC(C)(O)Cc1ccc2c(c1)c1cc(Cl)ccc1c1nc(-c3c(C#N)cccc3C#N)[nH]c21 | 0.25 | 8.4 | 0.002 | Tmax [13]: 1 h
14 | N#Cc1cccc(C#N)c1-c1nc2c3ccc(Cl)cc3c3cc(C#Cc4cccnc4)ccc3c2[nH]1 | 0.53 | – | – | –
15 | CC(C)(O)Cc1ccc2c(c1)c1cc(OCC3CC3)ccc1c1nc(-c3c(C#N)cccc3C#N)[nH]c21 | 0.35 | 5.5 | 0.003 | bioavailability [9]: 36%; remaining at 2 h [10]: > 99%
16 | CC(C)(O)C#Cc1ccc2c(c1)c1cc(Cl)ccc1c1nc(-c3c(C#N)cccc3C#N)[nH]c21 | 0.2 | 20 | – | Activity (Blood [2]): inactive; IC50 [6]: > 30 µM; IC50 (A549): > 40 µM; remaining at 2 h [8]: 97%; ED50 (Cavia porcellus): 30 mg/kg; IC50 (Thromboxane-A synthase): 0.8 µM; IC50 (Blood [4]): > 40 µM; IC50 [14]: 0.1 µM; remaining at 2 h [10]: 97%; Activity (Blood [5]): inactive
17 | CS(=O)(=O)c1ccc(-c2ccc3c(c2)c2cc(Cl)ccc2c2nc(-c4c(C#N)cccc4C#N)[nH]c32)cc1 | 0.41 | – | – | –
18 | N#Cc1cccc(C#N)c1-c1nc2c3ccc(Cl)cc3c3ccccc3c2[nH]1 | – | 1.5 | – | half-life [15]: 1.3 h; IC50 [6]: > 30 µM; IC50 (A549): > 40 µM; ED50 (Cavia porcellus): 100 mg/kg; IC50 [14]: 0.1 µM; remaining at 2 h [10]: 90%
19 | CCc1ccc2c(c1)c1cc(C#CC(C)(C)O)ccc1c1[nH]c(-c3c(C#N)cccc3C#N)nc21 | 0.37 | 7 | 0.001 | –
20 | CS(=O)(=O)c1ccc2c(c1)c1cc(Cl)ccc1c1nc(-c3c(C#N)cccc3C#N)[nH]c21 | > 10 | – | – | –
21 | CC(C)(O)c1ccc2c(c1)c1cc(Cl)ccc1c1nc(-c3c(C#N)cccc3C#N)[nH]c21 | 1.4 | – | – | –
22 | CC(C)CCOc1ccc2c(c1)c1cc(CC(C)(C)O)ccc1c1[nH]c(-c3c(C#N)cccc3C#N)nc21 | 0.15 | 4.8 | – | remaining at 2 h [8]: 8%; bioavailability [9]: 46%; remaining at 2 h [10]: 30%
23 | COCC#Cc1ccc2c(c1)c1cc(Cl)ccc1c1nc(-c3c(C#N)cccc3C#N)[nH]c21 | 1.1 | – | – | –
